Measured values published in ChEMBL document CHEMBL4706480, “Pyridin-2(1H)one derivatives: A possible new class of therapeutics for mechanical allodynia” (Eur J Med Chem, 2020).
Calls of active or inactive are those of the source. The rule behind the calls is not given here.

What was measured:
Rattus norvegicus [1] = test: Anti-allodynic activity in complete freund's adjuvant-induced rat inflammatory pain model assessed as inflammatory mechanical allodynia pretreated at 100 uM intra-cisternally administerd 30 min before CFA injection; format: functional, organism-based
Procedure, shortened: (§1)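 Rats briefly anesthetized (<2 min, 2% isoflurane by mask), given intracisternal 5 μL compound (100 μM) or vehicle (saline + 1% DMSO) 30 min before subcutaneous CFA (25 μL, 2.5 mg/kg) into right vibrissa pad. Static mechanical allodynia tested with 6-g von Frey filament on face every 15 or 30 min over 120 min; allodynic score 0–4 (Vos). n=4–6 rats.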

[2] = target: Protein kinase C gamma type (Homo sapiens) (UniProt P05129); test: Inhibition of PKC-gamma (unknown origin) assessed as residual activity at 10 uM
Rattus norvegicus [3] = test: Anti-allodynic activity in complete freund's adjuvant-induced rat inflammatory pain model assessed as inflammatory mechanical allodynia pretreated at 100 uM intra-cisternally administerd 30 min before CFA injection measured 120 min after CFA injection relative to control; format: functional; details: 0.5 h; procedure, shortened: as §1
Rattus norvegicus [4] = test: Anti-allodynic activity in complete freund's adjuvant-induced rat inflammatory pain model assessed as inflammatory mechanical allodynia pretreated at 0.15 ug intra-cisternally administerd 30 min before CFA injection relative to control; format: functional; details: dose 0.15 µg, 0.5 h; procedure, shortened: as §1
Rattus norvegicus [5] = test: Anti-allodynic activity in complete freund's adjuvant-induced rat inflammatory pain model assessed as inflammatory mechanical allodynia pretreated at 0.17 ug intra-cisternally administerd 30 min before CFA injection relative to control; format: functional; details: dose 0.17 µg, 0.5 h; procedure, shortened: as §1
Rattus norvegicus [6] = test: Anti-allodynic activity in constriction injury-induced rat neuropathic mechanic allodynia model assessed as inflammatory mechanical allodynia at 0.17 ug intra-cisternally administered on day 14 after injury; format: functional, organism-based; details: dose 0.17 µg, in the assay text read “static mechanical allodynia” for “inflammatory mechanical allodynia”
Procedure, shortened: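 Neuropathic model: infraorbital nerve chronic constriction (two loose 4/0 chromic catgut ligatures 1 mm apart, chloral hydrate 400 mg/kg i.p. anesthesia). On day 14, once stable allodynia present, intracisternal 5 μL compound (100 μM) or vehicle (saline + 1% DMSO) under brief isoflurane. Face stimulated with 6-g von Frey filament; allodynic score 0–4; n=5/group; mean ± s.e.m.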

[7] = target: Mitogen-activated protein kinase 14 (Homo sapiens) (UniProt Q16539); test: Inhibition of p38alpha MAPK (unknown origin) assessed as residual activity at 10 uM
Chain of Mitogen-activated protein kinase 14 (Homo sapiens) (Q16539 whole entry): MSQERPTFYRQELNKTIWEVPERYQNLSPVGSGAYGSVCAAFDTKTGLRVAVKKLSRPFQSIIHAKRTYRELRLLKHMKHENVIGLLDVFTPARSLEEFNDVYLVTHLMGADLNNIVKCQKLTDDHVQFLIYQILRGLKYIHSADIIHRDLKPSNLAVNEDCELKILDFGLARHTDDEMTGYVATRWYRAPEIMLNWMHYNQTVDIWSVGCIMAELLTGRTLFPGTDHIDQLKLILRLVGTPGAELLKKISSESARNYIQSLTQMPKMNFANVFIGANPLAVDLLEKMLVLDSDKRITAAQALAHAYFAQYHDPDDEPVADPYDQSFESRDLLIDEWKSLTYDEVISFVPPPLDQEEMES

| Activity [2] [%] | Compound | inhibition (Rattus norvegicus [1]) | other results |
| --- | --- | --- | --- |
|  | COC(=O)c1ccc(-c2cc(Nc3ccccc3)c[nH]c2=O)cc1 | Active |  |
| > 85 | O=c1[nH]cc(Nc2ccccc2)cc1-c1ccccc1 | Active |  |
|  | O=c1[nH]cc(Nc2ccccc2)cc1-c1ccc(O)cc1 | Active |  |
| > 85 | O=c1[nH]cc(Nc2ccccc2)cc1-c1c[nH]c2ccccc12 |  |  |
|  | Cc1ccc(-c2cc(Nc3ccccc3)c[nH]c2=O)cc1 | Active |  |
|  | O=c1[nH]cc(Nc2ccccc2)cc1-c1ccccc1Cl | Active |  |
|  | O=c1[nH]cc(Nc2ccccc2)cc1-c1ccc(C(F)(F)F)cc1 | Active |  |
|  | O=c1[nH]cc(Nc2ccccc2)cc1-c1ccc(OC(F)(F)F)cc1 | Active |  |
|  | O=c1[nH]cc(Nc2ccccc2)cc1-c1cccc(Cl)c1 | Active |  |
|  | O=c1[nH]cc(Nc2ccccc2)cc1-c1ccccc1[N+](=O)[O-] | Active |  |
| > 85 | O=c1[nH]cc(Nc2ccccc2)cc1-c1ccncc1 | Active | inhibition in vivo at 100 µM (Rattus norvegicus [3]): 90% |
| > 85 | O=c1[nH]cc(Nc2ccccc2)cc1-c1cccc2cnccc12 |  |  |
|  | O=c1[nH]cc(Nc2ccccc2)cc1-c1ccnc2ccccc12 | Active |  |
|  | NC(=O)c1ccc(-c2cc(Nc3ccccc3)c[nH]c2=O)cc1 | Active |  |
| > 85 | O=c1[nH]cc(Nc2ccccc2)cc1-c1cncnc1 | Active |  |
|  | O=c1[nH]cc(Nc2ccccc2)cc1-c1ccc(F)cc1F | Active |  |
| > 85 | O=c1[nH]cc(Nc2ccccc2)cc1-c1cccc2cccnc12 | Active |  |
|  | O=c1[nH]cc(Nc2ccccc2)cc1-c1cccc2[nH]ccc12 | Active | inhibition (INH) (Rattus norvegicus [4]): 98% |
|  | O=c1[nH]cc(Nc2ccccc2)cc1-c1ccccc1Br | Active | inhibition (INH) (Rattus norvegicus [5]): 99%; inhibition (Rattus norvegicus [6]): Active; Activity [7]: 19% |
|  | NC(=O)c1ccccc1-c1cc(Nc2ccccc2)c[nH]c1=O | Active |  |
|  | CCOC(=O)c1ccccc1-c1cc(Nc2ccccc2)c[nH]c1=O | Active |  |
| > 85 | O=c1[nH]cc(Nc2ccccc2)cc1-c1ccc(F)cc1 | Active |  |
|  | CC(=O)c1cccc(-c2cc(Nc3ccccc3)c[nH]c2=O)c1 | Active |  |
